Calls of active or inactive are those of the source. No cut-off for these calls is given here.
Legend:
Mus musculus [1] = experiment: (§1) Antiinflammatory activity in C57BL6/J mouse model of TLR3-induced acute airway inflammation assessed as inhibition of elevated MCP1 levels in BALF at 10 mg/kg, po pre-treated 1 day before poly(I:C) stimulation followed by compound re-dosing at 10 mg/kg, po before another poly(I:C) stimulation and measured after 1 day post last poly(I:C) stimulation by cytokine Bio-Plex assay; type: functional, organism-based
In short: (§2)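 Male C57BL/6J mice, 12 weeks old, 5 per group, dosed 10 mg/kg the day before and again immediately before intranasal poly(I:C) (300 μg in 50 μL PBS). BALF was collected 1 day later by two 1 mL PBS lavages and centrifuged at 800 × g for 5 min at 4 °C. Supernatant cytokines were measured by multiplex bead immunoassay against recombinant standards in triplicate.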

[2] = AUC (0 to t) in Sprague-Dawley rat at 10 mg/kg, iv measured after 2 to 26 hrs; type: ADME, organism-based; details: in vivo
[3] = Total clearance in Sprague-Dawley rat at 10 mg/kg, iv measured after 2 to 26 hrs; type: ADME, organism-based; details: in vivo
In short: (§3)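 Male Sprague-Dawley rats received a single dose either intravenously (10 mg/kg) or orally. Plasma concentration–time curves were followed after each route. Total clearance (CL) came from the i.v. arm, and oral bioavailability (F) was derived by comparing the p.o. and i.v. profiles.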

[4] = Aqueous solubility in water incubated at 25 degC for 24 hrs by HPLC analysis; type: physicochemical; details: buffer
In short: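 Compound suspension was shaken at 25 °C for 24 h, then centrifuged and the supernatant filtered. Supernatant was quantified by C18 reverse-phase HPLC against a one-point calibration of a known concentration.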

Mus musculus [5] = experiment: Antiinflammatory activity in C57BL6/J mouse model of TLR3-induced acute airway inflammation assessed as inhibition of neutrophilic inflammation around small and medium-sized airways at 10 mg/kg, po pre-treated 1 day before poly(I:C) stimulation followed by compound re-dosing at 10 mg/kg, po before another poly(I:C) stimulation and measured after 1 day post last poly(I:C) stimulation by …; type: functional
Mus musculus [6] = experiment: as §1, with “ISG54 gene expression” for “MCP1 levels”, “lung” for “BALF”, “stimulation” for “stimulation by cytokine Bio-Plex assay”; type: functional, organism-based
In short: (§4)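 Male C57BL/6J mice, 12 weeks old, 5 per group, dosed 10 mg/kg one day before challenge and again immediately before intranasal poly(I:C) (300 μg in 50 μL PBS). Controls were vehicle alone and poly(I:C) alone. Lungs were taken 1 day later. Gene expression in lung tissue was measured by qRT-PCR, normalized to PPIA.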

Mus musculus [7] = experiment: as §1, with “elevated RANTES” for “elevated MCP1”, “mg/kg, ip” for “mg/kg, po”; type: functional, organism-based; in short: as §2
Mus musculus [8] = experiment: as §1, with “KC gene expression” for “MCP1 levels”, “lung” for “BALF”, “stimulation” for “stimulation by cytokine Bio-Plex assay”; type: functional, organism-based; in short: as §4
Mus musculus [9] = experiment: as §1, with “elevated ISG54 gene expression” for “elevated MCP1 levels”, “in lung” for “in BALF”, “mg/kg, ip” for “mg/kg, po”, “stimulation” for “stimulation by cytokine Bio-Plex assay”; type: functional, organism-based; in short: as §4
Mus musculus [10] = experiment: as §1, with “KC” for “MCP1”; type: functional, organism-based; in short: as §2
[11] = Half life in Sprague-Dawley rat at 10 mg/kg, iv measured after 2 to 26 hrs; type: ADME, organism-based; details: in vivo
Mus musculus [12] = experiment: (§5) In-vivo inhibition of BRD4 in C57BL6/J mouse model of TLR3-induced acute airway inflammation assessed as reduction in H3K122Ac levels in lung at 10 mg/kg, ip pre-treated 1 day before poly(I:C) stimulation followed by compound re-dosing at 10 mg/kg, ip before another poly(I:C) stimulation and measured after 1 day post last poly(I:C) stimulation by immunofluorescence staining; type: functional, organism-based
In short: (§6)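 Male C57BL/6J mice, 5 per group, dosed 10 mg/kg before and again at intranasal poly(I:C) challenge (300 μg). Lungs were taken 1 day later, paraffin sections made, and antigen retrieved at pH 9.0. Sections were stained with anti-acetyl-H3K122 and an Alexa 568 secondary with DAPI, imaged by confocal at 63×, and total fluorescence reported as fold change.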

Mus musculus [13] = experiment: as §1, with “mg/kg, ip” for “mg/kg, po”; type: functional, organism-based; in short: as §2
[14] = Cmax in Sprague-Dawley rat at 10 mg/kg, iv measured after 2 to 26 hrs; type: ADME, organism-based; parameters: dose 10 mg/kg, route intravenous; details: in vivo
[15] = AUC (0 to t) in Sprague-Dawley rat at 20 mg/kg, po measured after 2 to 26 hrs; type: ADME, organism-based; details: in vivo
Mus musculus [16] = experiment: as §1, with “RANTES” for “MCP1”; type: functional, organism-based; in short: as §2
[17] = Cmax in Sprague-Dawley rat at 20 mg/kg, po measured after 2 to 26 hrs; type: ADME, organism-based; parameters: dose 20 mg/kg, route oral; details: in vivo
[18] = Oral bioavailability in Sprague-Dawley rat at 20 mg/kg measured after 2 to 26 hrs; type: ADME, organism-based; details: in vivo; in short: as §3
Mus musculus [19] = experiment: as §1, with “CIG5 gene expression” for “MCP1 levels”, “lung” for “BALF”, “stimulation” for “stimulation by cytokine Bio-Plex assay”; type: functional, organism-based; in short: as §4
Mus musculus [20] = experiment: as §5, with “po” for “ip”; type: functional, organism-based; in short: as §6
Mus musculus [21] = experiment: as §1, with “elevated IL-6” for “elevated MCP1”, “mg/kg, ip” for “mg/kg, po”; type: functional, organism-based; in short: as §2
Mus musculus [22] = experiment: as §1, with “elevated KC gene expression” for “elevated MCP1 levels”, “in lung” for “in BALF”, “mg/kg, ip” for “mg/kg, po”, “stimulation” for “stimulation by cytokine Bio-Plex assay”; type: functional, organism-based; in short: as §4
Mus musculus [23] = experiment: as §1, with “IL6 gene expression” for “MCP1 levels”, “lung” for “BALF”, “stimulation” for “stimulation by cytokine Bio-Plex assay”; type: functional, organism-based; in short: as §4
Mus musculus [24] = experiment: as §1, with “elevated total cells” for “elevated MCP1 levels”, “mg/kg, ip” for “mg/kg, po”, “stimulation” for “stimulation by cytokine Bio-Plex assay”; type: functional, organism-based
In short: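 Male C57BL/6J mice, 12 weeks old, 5 per group, dosed 10 mg/kg one day before and again immediately before intranasal poly(I:C) (300 μg/50 μL PBS). BALF was collected 1 day later. Total viable cells were counted by trypan blue with a hemocytometer. Neutrophils were counted as a differential of 300 cells on Wright-Giemsa stained cytospins.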

[25] = Half life in Sprague-Dawley rat at 20 mg/kg, po measured after 2 to 26 hrs; type: ADME, organism-based; details: in vivo
Mus musculus [26] = experiment: as §1, with “elevated IL6 gene expression” for “elevated MCP1 levels”, “in lung” for “in BALF”, “mg/kg, ip” for “mg/kg, po”, “stimulation” for “stimulation by cytokine Bio-Plex assay”; type: functional, organism-based; in short: as §4

Row | SMILES | inhibition (Mus musculus [1]) | AUC(0-t) [2] [ng·h/mL] | clearance [3] [mL/min/kg] | solubility [4] [mg/mL] | inhibition in vivo at 10 mg/kg (Mus musculus [5]) [%] | inhibition (Mus musculus [6]) | inhibition (Mus musculus [7]) | inhibition (Mus musculus [8]) | inhibition (Mus musculus [9]) | inhibition (Mus musculus [10]) | half-life [11] [h] | inhibition (Mus musculus [12]) | inhibition (Mus musculus [13]) | Cmax [14] [ng/mL] | AUC(0-t) [15] [ng·h/mL] | inhibition (Mus musculus [16]) | Cmax [17] [ng/mL] | F [18] [%] | inhibition (Mus musculus [19]) | inhibition (Mus musculus [20]) | further results
1 | COc1cc(OC)c2c(=O)cc(-c3cc(C)c(OC[C@H](O)CN4CCCCC4)c(C)c3)oc2c1 | Active | 6760 | 24.7 | > 50 | 100 | Active | Active | Active | Active | Active | 3.5 | Active | Active | 2860 | 5170 | Active | 575 | 38.2 | Active | Active | inhibition (Mus musculus [21]): Active; inhibition (Mus musculus [22]): Active; inhibition (Mus musculus [23]): Active; inhibition (Mus musculus [24]): Active; half-life [25]: 2.4 h; inhibition (Mus musculus [26]): Active
2 | COc1cc(OC)c2c(=O)cc(-c3cc(C)c(OC[C@H](O)CN4CCN(C)CC4)c(C)c3)oc2c1 | Active | 7030 | 24.7 | > 50 | 100 | Active | Active | Active | Active | Active | 4.1 | Active | Active | 2090 | 4970 | Active | 606 | 35.3 | Active | Active | inhibition (Mus musculus [21]): Active; inhibition (Mus musculus [22]): Active; inhibition (Mus musculus [23]): Active; inhibition (Mus musculus [24]): Active; half-life [25]: 2.8 h; inhibition (Mus musculus [26]): Active
